Source: ChEMBL document CHEMBL1240424, “Design and synthesis of potent inhibitors of beta-ketoacyl-acyl carrier protein synthase III (FabH) as potential antibacterial agents” (Eur J Med Chem, 2010)
pIC50: −log10 of the molar value.

Tests used:
Staphylococcus aureus = experiment: Antibacterial activity against Staphylococcus aureus after 24 hrs by MTT assay; assay type: functional
Outline: (§1)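 Broth microdilution in Mueller–Hinton medium. Compounds from a 100 μg/mL DMSO stock were serially diluted, and inoculum was about 10⁵ cfu/mL. Plates were incubated 24 h at 37 °C and MIC was read visually. MTT (2 mg/mL in PBS pH 7.4) was then added for 4–5 h at room temperature, dye extracted with acidified isopropanol for 12 h, and OD read at 550 nm.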

Escherichia coli = experiment: Antibacterial activity against Escherichia coli after 24 hrs by MTT assay; assay type: functional; outline: as §1
Pseudomonas fluorescens = experiment: Antibacterial activity against Pseudomonas fluorescens after 24 hrs by MTT assay; assay type: functional; outline: as §1
Bacillus subtilis = experiment: Antibacterial activity against Bacillus subtilis after 24 hrs by MTT assay; assay type: functional; outline: as §1
[1] = Inhibition of Escherichia coli N-terminal His-tagged FabH expressed in Escherichia coli BL21(DE3) after 25 mins
Outline: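 His-tagged E. coli FabH was Ni-NTA purified. Reaction: 1 nM FabH, 2.5 μM holo-ACP, 20 mM sodium phosphate pH 7.0, 0.5 mM DTT, 0.25 mM MgCl₂. Started with 25 μM acetyl-CoA plus [³H]acetyl-CoA and run 25 min. Stopped with cold 50% TCA, pellet washed and dissolved in NaOH, ³H counted by scintillation. Inhibitors added from DMSO, final ≤2% DMSO, to give IC50.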

Compound | Activity (Staphylococcus aureus) | Activity (Escherichia coli) | Activity (Pseudomonas fluorescens) | Activity (Bacillus subtilis) | pIC50 [1]
NC[C@H]1O[C@H](O[C@H]2[C@H](O)[C@@H](O[C@H]3O[C@H](CO)[C@@H](O)[C@H](N)[C@H]3O)[C@H](N)C[C@@H]2N)[C@H](O)[C@@H](O)[C@@H]1O [KANAMYCIN] | 1.56 µg/mL | 3.13 µg/mL | 3.13 µg/mL | 1.56 µg/mL | –
Oc1ccc(F)cc1/C=N/C1CCCCC1 | 12.5 µg/mL | 6.25 µg/mL | 12.5 µg/mL | 25 µg/mL | 5.13
Oc1ccc(F)cc1/C=N/c1ccccc1Cl | 12.5 µg/mL | 6.25 µg/mL | 12.5 µg/mL | 12.5 µg/mL | 4.93
CN(C)CCC/N=C/c1cc(F)ccc1O | >100 µg/mL | >100 µg/mL | >100 µg/mL | >100 µg/mL | –
Oc1ccc(F)cc1/C=N/c1ccccn1 | 100 µg/mL | 50 µg/mL | 100 µg/mL | >100 µg/mL | –
CC(C)c1ccc(/N=C/c2cc(F)ccc2O)cc1 | >100 µg/mL | >100 µg/mL | 100 µg/mL | >100 µg/mL | –
Oc1ccc(F)cc1/C=N/CCN1CCNCC1 | 25 µg/mL | 12.5 µg/mL | 25 µg/mL | 50 µg/mL | 4.31
Oc1ccc(F)cc1/C=N/C1CCN(Cc2ccccc2)CC1 | >100 µg/mL | >100 µg/mL | >100 µg/mL | >100 µg/mL | –
CCN(CC)CCC/N=C/c1cc(F)ccc1O | >100 µg/mL | >100 µg/mL | >100 µg/mL | >100 µg/mL | –
Oc1ccc(F)cc1/C=N/c1ccc(F)cc1 | 12.5 µg/mL | 12.5 µg/mL | 12.5 µg/mL | 25 µg/mL | 4.54
Oc1ccc(/N=C/c2cc(F)ccc2O)cc1 | >100 µg/mL | >100 µg/mL | >100 µg/mL | >100 µg/mL | –
Cc1ccc(/N=C/c2cc(F)ccc2O)cc1 | 100 µg/mL | 50 µg/mL | 50 µg/mL | >100 µg/mL | –
Oc1ccc(F)cc1/C=N/CCN1CCOCC1 | 50 µg/mL | 25 µg/mL | 25 µg/mL | 50 µg/mL | –
Oc1ccc(F)cc1/C=N/c1ccc(Br)cc1 | 50 µg/mL | 25 µg/mL | 25 µg/mL | 50 µg/mL | –
Oc1ccc(F)cc1/C=N/c1ccc(Cl)cc1 | 25 µg/mL | 12.5 µg/mL | 25 µg/mL | 50 µg/mL | 4.37
Oc1ccc(F)cc1/C=N/CC1CCCCC1 | 25 µg/mL | 6.25 µg/mL | 6.25 µg/mL | 12.5 µg/mL | 5.17
O=[N+]([O-])c1ccc(/N=C/c2cc(F)ccc2O)cc1 | >100 µg/mL | >100 µg/mL | >100 µg/mL | >100 µg/mL | –
Oc1ccc(F)cc1/C=N/C1CCCC1 | 25 µg/mL | 12.5 µg/mL | 12.5 µg/mL | 25 µg/mL | 4.74
Oc1ccc(CC/N=C/c2cc(F)ccc2O)cc1 | 1.56 µg/mL | 1.56 µg/mL | 3.13 µg/mL | 6.25 µg/mL | 5.57
Oc1ccc(F)cc1/C=N/c1ccccc1F | 6.25 µg/mL | 6.25 µg/mL | 6.25 µg/mL | 12.5 µg/mL | 5.07
Oc1ccc(F)cc1/C=N/CCCN1CCOCC1 | >100 µg/mL | >100 µg/mL | >100 µg/mL | >100 µg/mL | –
